Laboratory results taken from ChEMBL document CHEMBL1153862, “Design, synthesis and biological evaluation of novel fluorinated docetaxel analogues” (Eur J Med Chem, 2009).

Tests used:
Mus musculus [1] = test: Toxicity in BALB/cA nude mouse assessed as survival at 12 mg/kg, iv; details: in vivo
Mus musculus [2] = test: Toxicity in BALB/cA nude mouse assessed as change in body weight at 16 mg/kg, iv; details: in vivo
Mus musculus [3] = test: Toxicity in BALB/cA nude mouse assessed as change in body weight at 12 mg/kg, iv; details: in vivo
Mus musculus [4] = test: Toxicity in BALB/cA nude mouse assessed as survival at 16 mg/kg, iv; details: in vivo
[5] = Toxicity in Kunming mouse assessed as survival; type: organism-based; details: in vivo
Outline: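 Healthy Kunming mice of both sexes, 18–22 g, split into 7 weight-matched groups of 10. Single i.p. dose at 92.0, 115.0, 143.0, 179.0, 224.0, 280.0 or 350.0 mg/kg. Behaviour, body weight and deaths recorded over 14 days. LD₅₀ with 95% confidence limits derived by the Bliss method.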

SK-OV-3 = test: Cytotoxicity against human SKOV3 cells after 72 hrs by SRB assay; type: functional, cell-based; details: SK-OV-3, 72 h
Outline: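 SK-OV-3 ovarian cells were grown in RPMI 1640 with 10% FBS at 37 °C and 5% CO2, seeded at 0.4–1.0 × 10⁴ cells/well and treated after 24 h. Compounds were dissolved in DMSO (≤0.1% final) and tested at at least five concentrations for 72 h. Growth was read by SRB at OD 520 nm; tests were run 3 times in quadruplicate. IC50 came from survival-versus-concentration curves.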

A549 [6] = test: Antitumor activity against human A549 cells xenografted BALB/cA mouse at 12 mg/kg, iv relative to control; type: functional
Outline: (§1)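 A549 NSCLC cells were injected s.c. into BALB/cA nude mice (18 ± 3 g, 6 per group). After 2–3 passages, tumors were grafted s.c. at the right oxter. Once tumors were palpable (about 100–300 mm³ in methods; 80–150 mm³ in table footnote), mice were randomized to untreated, docetaxel or treated groups, dosed i.v., and measured by calipers 3 times weekly. T/C% = mean treated/mean control tumor volume × 100, read at day 14.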

A549 [7] = test: Antitumor activity against human A549 cells xenografted BALB/cA mouse at 16 mg/kg, iv relative to control; type: functional
Outline: as §1

Mus musculus [8] = test: Toxicity in BALB/cA nude mouse assessed as change in body weight at 18 mg/kg, iv; details: in vivo
A549 [9] = test: Antitumor activity against human A549 cells xenografted BALB/cA mouse at 18 mg/kg, iv relative to control; type: functional
Outline: as §1

Mus musculus [10] = test: Toxicity in BALB/cA nude mouse assessed as survival at 18 mg/kg, iv; details: in vivo

Structure (SMILES) | Activity (Mus musculus [1]) | Activity (Mus musculus [2]) [%] | Activity (Mus musculus [3]) [%] | Activity (Mus musculus [4]) | LD50 [5] [mg/kg] | IC50 (SK-OV-3) [nM] | T/C (A549 [6]) [%] | T/C (A549 [7]) [%] | Activity (Mus musculus [8]) [%] | T/C (A549 [9]) [%] | Activity (Mus musculus [10])
CC(=O)O[C@@]12CO[C@@H]1C[C@H](O)[C@@]1(C)C(=O)[C@H](O)C3=C(C)[C@@H](OC(=O)[C@H](O)[C@@H](NC(=O)OC(C)(C)CF)c4ccccc4)C[C@@](O)([C@@H](OC(=O)c4ccccc4)[C@H]21)C3(C)C | Non-toxic | -22 | -19.1 | Non-toxic | 74.1 | 3.8 | 41.5 | 37.9 |  |  | 
CC(=O)O[C@@]12CO[C@@H]1C[C@H](O)[C@@]1(C)C(=O)[C@H](O)C3=C(C)[C@@H](OC(=O)[C@H](O)[C@@H](NC(=O)OC(C)(C)C(F)(F)F)c4ccccc4)C[C@@](O)([C@@H](OC(=O)c4cccc(F)c4)[C@H]21)C3(C)C |  |  |  |  |  | 34 |  |  |  |  | 
CC(=O)O[C@@]12CO[C@@H]1C[C@H](O)[C@@]1(C)C(=O)[C@H](O)C3=C(C)[C@@H](OC(=O)[C@H](O)[C@@H](NC(=O)OC(C)(C)CF)c4ccccc4)C[C@@](O)([C@@H](OC(=O)c4cccc(F)c4)[C@H]21)C3(C)C | Non-toxic |  | -18 |  |  | 0.03 | 53.7 |  | -31.3 | 30.2 | Non-toxic
CC(=O)O[C@@]12CO[C@@H]1C[C@H](O)[C@@]1(C)C(=O)[C@H](O)C3=C(C)[C@@H](OC(=O)[C@H](O)[C@@H](NC(=O)OC(C)(C)C(F)(F)F)c4ccccc4)C[C@@](O)([C@@H](OC(=O)c4ccccc4)[C@H]21)C3(C)C | Non-toxic |  | 0 |  |  | 0.01 | 91.8 |  | -9.7 | 72 | Non-toxic
CC(=O)O[C@@]12CO[C@@H]1C[C@H](O)[C@@]1(C)C(=O)[C@H](O)C3=C(C)[C@@H](OC(=O)[C@H](O)[C@@H](NC(=O)OC(C)(C)C(F)F)c4ccccc4)C[C@@](O)([C@@H](OC(=O)c4ccccc4)[C@H]21)C3(C)C | Non-toxic |  | 0 |  |  | 0.02 | 91.5 |  | -7.7 | 83.5 | Non-toxic
CC(=O)O[C@@]12CO[C@@H]1C[C@H](O)[C@@]1(C)C(=O)[C@H](O)C3=C(C)[C@@H](OC(=O)[C@H](O)[C@@H](NC(=O)OC(C)(C)C(F)F)c4ccccc4)C[C@@](O)([C@@H](OC(=O)c4cccc(F)c4)[C@H]21)C3(C)C | Non-toxic |  | -16.5 |  |  | 0.05 | 51.7 |  | -26.7 | 24.4 | Non-toxic
CC(=O)O[C@@]12CO[C@@H]1C[C@H](O)[C@@]1(C)C(=O)[C@H](O)C3=C(C)[C@@H](OC(=O)[C@H](O)[C@@H](NC(=O)OC(C)(C)C)c4ccccc4)C[C@@](O)([C@@H](OC(=O)c4ccccc4)[C@H]21)C3(C)C.O.O.O [DOCETAXEL] | Non-toxic |  | -19.6 |  |  | 3.4 | 43 |  |  |  | 
